Compound activity: PubChem BioAssay, The Scripps Research Institute Molecular Screening Center
In the library only some 2.7% were active in any assay of this set; here they are far more common.
VIM-2 inhibitor – VIM-2 metallo-beta-lactamase inhibitors, primary screen, biochemical, epi-absorbance readout, Pseudomonas aeruginosa enzyme | purified VIM-2, nitrocefin hydrolysis, epi-absorbance fluorescence | inhibition, % at 5.6 µM | actives 0.89% (n = 290,000);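 active means inhibition above the mean of all tested compounds plus 3 SD, cutoff set per screening run, cut at about 7.5% in these data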;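 further: red hydrolysis product quenches plate fluorescence so inhibitors raise well fluorescence; 0% = enzyme with DMSO and 100% = DMSO without enzyme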
PfM18AAP inh – PfM18AAP inhibitors, malaria aminopeptidase, primary screen, biochemical, QFRET, recombinant enzyme; actives 1.2% (n = 290,000); AID 1822, 2009; H-Glu-NHMec fluorogenic cleavage; inhibition, % at 7.35 µM;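 active means inhibition above the campaign mean inhibition over all tested compounds plus 3 SD, cut at about 28% in these data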;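 further: 0% = plate median of test compound wells and 100% = 2 mM ZnCl2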
IMP-1 inh-1 – IMP-1 metallo-beta-lactamase inhibitors, primary screen, biochemical, epi-absorbance readout, Pseudomonas aeruginosa enzyme | purified IMP-1, nitrocefin hydrolysis, epi-absorbance fluorescence | inhibition, % at 5.6 µM | metallo-beta-lactamase IMP-1 (Pseudomonas aeruginosa) | actives 0.45% (n = 290,000);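 active means inhibition above the mean plus 3 SD of all compounds in the same screening run, cut at about 4.5% in these data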;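 further: 0% = IMP-1 with DMSO and 100% = DMSO wells lacking enzyme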
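System: Purified recombinant IMP-1 metallo-beta-lactamase enzyme | Measured by: Fluorescence quenching readout, ex 480/em 530 nm | Replication: Singlicate | Incubation: 15 min preincubation plus 25 min reaction at 25 °C | Evaluation: Percent inhibition from optical density relative to buffer-blank wells | Benchmarks: DMSO with and without IMP-1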
CTSL1 counter – Fasciola hepatica cathepsin L1 inhibitors, primary screen, counter-screen for PFM18AAP inhibitor project, biochemical, QFRET, fluorogenic peptide substrate | actives 0.49% (n = 300,000) | inhibition, % at 5.96 µM | recombinant F. hepatica cathepsin L1, Z-Leu-Arg-MCA fluorescence | AID 1906, 2009;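 active means inhibition above the mean of all tested compounds plus 3 SD, set per screening campaign, cut at about 17% in these data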;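 further: 0% = plate median of test compound wells and 100% = 1 µM Z-Phe-Ala-diazomethylketone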
IMP-1 inh-2 – IMP-1 metallo-beta-lactamase inhibitors, confirmation, selectivity assay for selective VIM-2 inhibitor project, biochemical, epi-absorbance readout, triplicate | inhibition, % at 5.6 µM | 1,300 tested, under 10 active | shares compounds with VIM-2 inhibitor | purified IMP-1, nitrocefin hydrolysis, epi-absorbance fluorescence; call rule not given here;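 further: 0% = enzyme with vehicle and 100% = vehicle without enzyme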
VIM-2 FRET inh – VIM-2 inhibitors in FRET format, confirmation, artefact control for selective VIM-2 inhibitor project, biochemical, epi-absorbance artifact exclusion; AID 1857, 2009; shares compounds with VIM-2 inhibitor; actives 23% (n = 1,300); inhibition, % at 5.6 µM; purified VIM-2, CCF2 FRET substrate hydrolysis;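 active means inhibition above the mean of all tested compounds plus 3 SD, cut at about 19% in these data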;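 further: 0% = VIM-2 plus DMSO and 100% = no enzyme wells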
TEM-1 inh – TEM-1 serine beta-lactamase inhibitors, counter-screen for VIM-2 inhibitor project, biochemical, epi-absorbance, HTS; shares compounds with VIM-2 inhibitor; Purified TEM-1, nitrocefin hydrolysis, epi-absorbance fluorescence; inhibition, % at 5.6 µM; actives 3% (n = 1,300); AID 1866, 2009;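 active means inhibition above that campaign's mean inhibition plus 3 SD, cut at about 0.46% in these data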;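 further: 0% = TEM-1 with DMSO and 100% = TEM-1 with 100 µM potassium clavulanate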
Target sequence (P62593 whole entry, looked up): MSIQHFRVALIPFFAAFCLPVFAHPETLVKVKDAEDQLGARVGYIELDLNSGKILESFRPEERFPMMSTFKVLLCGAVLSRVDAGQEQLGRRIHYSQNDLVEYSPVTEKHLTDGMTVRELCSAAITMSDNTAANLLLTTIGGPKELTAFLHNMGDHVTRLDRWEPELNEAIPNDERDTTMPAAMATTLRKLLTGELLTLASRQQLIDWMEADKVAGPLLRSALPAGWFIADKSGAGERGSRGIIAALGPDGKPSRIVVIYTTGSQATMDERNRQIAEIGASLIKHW
VIM-2 inh conf – VIM-2 metallo-beta-lactamase inhibitors, confirmation, biochemical, epi-absorbance, hits shared with IMP-1 screen; shares compounds with VIM-2 inhibitor; inhibition, % at 5.6 µM; purified VIM-2, nitrocefin hydrolysis; actives 96% (n = 1,300); AID 2187, 2009;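 active means inhibition of the VIM-2 beta-lactamase enzyme above about 11% from the earlier first-round screen, limit read from the data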;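 further: 0% = VIM-2 with DMSO and 100% = buffer wells without enzyme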
Active calls of the source: *; x = no result given.

SMILES	VIM-2 inhibitor	PfM18AAP inh	IMP-1 inh-1	CTSL1 counter	IMP-1 inh-2	VIM-2 FRET inh	TEM-1 inh	VIM-2 inh conf
Nc1ccc(N2CCN(CCCCN3C(=O)C4CCCN4C3=O)CC2)cc1 (configuration not stated)	25*	13	-3	1	-10	-6	-6	11*
c1ccc(-c2nc(NCCCn3ccnc3)c3ccccc3n2)cc1	22*	-13	-3	1	-2	-16	-1	36*
COC(=O)c1c(NC(=O)c2ccco2)sc2c1CCN(C(C)=O)C2	21*	-4	-1	-2	-3	-5	-6	30*
Cc1ccc(Cn2ncc3c(NN)ncnc32)cc1	41*	23	-2	x	-4	-10	-5	58*
O=C(O)c1[nH]c2ccc(Cl)cc2c1CCN1C(=O)c2ccccc2C1=O	65*	1	-1	0	-1	79*	-2	74*
CCOC(=O)c1sc2nc(C)nc(NC3CCC(O)CC3)c2c1C (configuration not stated)	23*	-4	-1	-1	-3	-2	-5	32*
O=C(O)C(NC(=O)c1ccccc1)=C(Cl)Cl	23*	-10	-4	0	-3	44*	-5	25*
CC(Oc1ccc2c3c(c(=O)oc2c1)CCC3)C(=O)NC1CCN(Cc2ccccc2)CC1 (configuration not stated)	22*	-9	-3	2	-3	2	-6	31*
CCCc1nc(NCCCOCC)c2nnn(Cc3ccccc3)c2n1	0	4	-2	0	x	x	x	x
O=C(CNc1ccc2ccccc2c1)N/N=C/c1cc2ccccc2nc1Cl	22*	5	1	0	-4	3	-9	34*
NC(=O)CC(NC(=O)Cc1ccc(Cl)cc1)c1ccc(NCCN2CCOCC2)c([N+](=O)[O-])c1 (configuration not stated)	-2	1	-2	-1	x	x	x	x
O=[N+]([O-])c1ccc(-c2cn(-c3ccccc3)c(=S)[nH]2)cc1	-2	27	-2	-1	x	x	x	x
Oc1cccc(/C=N/Nc2nn3cnnc3c3ccccc23)c1	16*	17	-4	1	-4	0	-5	37*
O=C(NCCN1CCN(c2ccccc2)CC1)c1cccc(Cl)c1	2	6	-4	-4	x	x	x	x
Cc1nn2c(N3CCCC3)c3c(nc2c1-c1ccccc1)CCC3	4	-9	0	7	x	x	x	x
CN(C)CCOc1nc(-c2ccccc2)nc2c1oc1ccccc12	5	1	1	0	x	x	x	x
CN(C)c1ccc(/C=C/c2cc[n+](C)cc2)cc1	-2	19	-5	4	x	x	x	x
CC(=O)c1c2c3c(cccc3n(C)c1=O)C(=O)c1ccccc1-2	22*	-2	3	0	-2	-3	-4	30*
CC(C)n1c(CSCc2ccc(Cl)cc2Cl)n[nH]c1=S	-6	4	-3	-1	x	x	x	x
O=C(CCN1C(=O)c2ccccc2C1=O)NCc1ccccc1	-1	-3	-1	3	x	x	x	x
FC(F)(F)c1cccc(-n2c(Cn3nnc4ccccc43)n[nH]c2=S)c1	1	19	-1	-2	x	x	x	x
COc1ccc(N2CCN(S(=O)(=O)CCNC(=O)c3cccs3)CC2)cc1	x	x	x	-2	x	x	x	x
Cc1[nH]c2ccccc2c1C(=O)C(=O)NCc1ccco1	1	-2	0	0	x	x	x	x
CN1CCN(c2ccc(NC(=S)NC(=O)/C=C/c3ccco3)cc2)CC1	50*	12	1	3	0	-3	-2	67*
